This passage reports max activity results from PubChem BioAssay AID624109 (Broad Institute, 2012).

SMILES strings stand for the structures. Records with an inconclusive call do not appear. Values without a mark were called inactive.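 How the source made its calls: active means curve reaches the -35% threshold at a concentration no more than twice the top valid dose, in duplicate at both wavelengths; inconclusive means no clear call, values can overlap the other calls; inactive means the rest, including effects opposite to the expected decrease.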

The assay can be described thus: inhibition of P. aeruginosa growth with EDDHA – absorbance 405 nm, dry powder, set 6, dose response (AID 624109). To be noted: hits give low values; at 0.056 µM unless noted. The gist of the method: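 Test system – P. aeruginosa ATCC 15692 bacteria · Input – final OD600 0.0000005 inoculum · Medium – succinate M9 medium at pH 7.0 with iron chelator EDDHA · Incubation – 24-30 h growth at 37 °C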
For `Clc1ccc(C(c2cccc(Cl)n2)c2nn[nH]n2)cc1` (centres undefined), the max activity was 10.4% [at 13.5 µM].

For the compound `COCCC(C#N)c1ccc(F)cc1` (centres undefined), the max activity is -46.3% [at 0.5 µM].

As for `CCCCC(C#N)c1ccc(F)cn1` (centres undefined), the max activity is -30.6% [at 0.5 µM].

Regarding `COCCC(C#N)c1ccc(Cl)cc1` (centres undefined), the max activity was -41.4%.

Regarding `CCCCC(C#N)c1ccc(Cl)cc1` (centres undefined), the max activity was -39.1% [at 0.16 µM].

As to `CCCCC(C#N)c1ccc(Cl)cn1` (centres undefined), the max activity is -57.2%.

Regarding `CCCCC(C#N)c1ccc(F)cc1` (centres undefined), the max activity is -50.3% [at 1.5 µM].

With `N#CC1c2ccc(Cl)cc2CCc2cccnc21` (centres undefined), the max activity is -36.3% [at 4.6 µM].

For `N#CC(c1ccc(Cl)cc1)c1ccccn1` (centres undefined), the max activity is -55.2%.

On to `CN(C)CCCC(C#N)c1ccc(Cl)cc1` (centres undefined), for which the max activity is -33.4%.

Consider `COCCNC(C#N)c1ccc(Cl)cc1` (centres undefined), for which the max activity was -29.7% [at 4.6 µM].

Regarding `CCCCC(C#N)c1ccccn1` (centres undefined), the max activity is 1.07% [at 120 µM].

As to `N#CC(c1ccc(F)cc1)c1cccc(Cl)n1` (centres undefined), the max activity is -43.2% [at 0.16 µM].

For the compound `N#Cc1cccc(C(C#N)c2ccc(F)cc2)n1` (centres undefined), the max activity was 19% [at 0.0195 µM].
